Measured values taken from ChEMBL document CHEMBL3414463, “Discovery of potent and selective 8-fluorotriazolopyridine c-Met inhibitors” (J Med Chem, 2015).

What was measured:
[1] = target: T1, Hepatocyte growth factor receptor (Homo sapiens, UniProt P08581); test: Inhibition of recombinant c-Met kinase domain (unknown origin) incubated for 30 mins using gastrin peptide substrate by HTRF assay
Liver microsome [2] = test: Stability in rat liver microsomes assessed as compound turnover rate; format: ADME
Cytochrome P450 3A4 = Cytochrome P450 3A4 (Homo sapiens, UniProt P08684); test: Inhibition of CYP3A4 (unknown origin); format: ADME
Cytochrome P450 3A4, sequence (P08684 whole entry): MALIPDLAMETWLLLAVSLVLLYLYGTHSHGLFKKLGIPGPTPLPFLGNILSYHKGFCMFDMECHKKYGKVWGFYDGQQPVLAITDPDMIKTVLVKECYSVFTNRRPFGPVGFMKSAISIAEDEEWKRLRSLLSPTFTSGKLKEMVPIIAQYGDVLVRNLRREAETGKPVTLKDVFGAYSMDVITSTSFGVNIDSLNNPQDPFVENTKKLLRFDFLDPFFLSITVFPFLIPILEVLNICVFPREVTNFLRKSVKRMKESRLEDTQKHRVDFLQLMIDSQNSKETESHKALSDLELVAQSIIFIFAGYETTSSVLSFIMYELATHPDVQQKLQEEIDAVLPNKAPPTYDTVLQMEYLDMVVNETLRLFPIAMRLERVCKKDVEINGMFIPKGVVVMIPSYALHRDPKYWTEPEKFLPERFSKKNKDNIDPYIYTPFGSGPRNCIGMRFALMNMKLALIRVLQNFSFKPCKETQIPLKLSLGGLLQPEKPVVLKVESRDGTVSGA

Cytochrome P450 2D6 = Cytochrome P450 2D6 (Homo sapiens, UniProt P10635); test: Inhibition of CYP2D6 (unknown origin); format: ADME
Cytochrome P450 2D6, sequence (P10635 whole entry): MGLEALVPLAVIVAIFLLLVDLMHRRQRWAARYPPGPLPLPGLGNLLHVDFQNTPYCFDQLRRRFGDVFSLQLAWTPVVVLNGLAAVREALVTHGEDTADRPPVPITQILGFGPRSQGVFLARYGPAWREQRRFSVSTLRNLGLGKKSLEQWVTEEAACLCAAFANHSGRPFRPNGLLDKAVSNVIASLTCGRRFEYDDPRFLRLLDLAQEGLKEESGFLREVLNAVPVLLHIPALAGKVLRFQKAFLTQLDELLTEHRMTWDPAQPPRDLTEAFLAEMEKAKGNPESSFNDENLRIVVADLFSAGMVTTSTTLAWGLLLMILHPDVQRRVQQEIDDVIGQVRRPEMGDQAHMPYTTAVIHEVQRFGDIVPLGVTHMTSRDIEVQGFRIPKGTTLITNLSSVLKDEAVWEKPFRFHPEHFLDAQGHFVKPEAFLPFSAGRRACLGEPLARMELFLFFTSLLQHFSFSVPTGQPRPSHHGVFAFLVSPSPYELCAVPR

Liver microsome [3] = test: Stability in human liver microsomes assessed as compound turnover rate; format: ADME
[4] = target: T1, Hepatocyte growth factor receptor; test: Inhibition of HGF-stimulated c-Met autophosphorylation in serum starved human PC3 cells pre-incubated for 1 hr followed by human recombinant HGF stimulation for 10 mins by quantitative electrochemiluminescence immunoassay; format: cell-based, PC-3
How it was run: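 Serum-starved PC-3 cells (plated in high-glucose DMEM/10% FBS, then 16 h in low-glucose DMEM with 0.1% BSA) were treated with a 10-point inhibitor dilution for 1 h at 37 °C. Cells were then stimulated with 200 ng/mL recombinant human HGF for 10 min and lysed. Phospho-c-Met was captured with biotinylated anti-c-Met and 4G10 by electrochemiluminescence. IC50, n ≥ 2.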

[5] = AUC (0 to infinity) in Sprague-Dawley rat at 2 mg/kg, po; format: ADME, organism-based; parameters: time infinity, dose 2 mg/kg, route oral; settings: plasma
How it was run: (§1)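 Male Sprague-Dawley rats given 2.0 mg/kg orally in 2% (w/v) hydroxypropylmethylcellulose, 1% (w/v) Tween 80 in water, pH 2.2 (adjusted with HCl or MSA). Some inhibitors instead used 10% (v/v) dimethylacetamide in the same vehicle.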

[6] = Drug metabolism in mouse liver microsomes assessed as formation of (S)-(5-(8-fluoro-3-(1-(3-methoxyquinolin-6-yl)ethyl)-[1,2,4]triazolo[4,3-a]pyridin-6-yl)isoxazol-3-yl)methanol in presence of NADPH by LC-MS/MS method; format: ADME
How it was run: (§2)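 Compound incubated with NADPH in mouse, rat, dog, monkey or human liver microsomes. Metabolites were identified by accurate mass spectrometry and MS/MS, and selected ion chromatograms were used to build metabolite profiles.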

[7] = Drug metabolism in mouse liver microsomes assessed as metabolite M3 formation in presence of NADPH by LC-MS/MS method; format: ADME; how it was run: as §2
[8] = Clearance in Sprague-Dawley rat at 0.25 mg/kg, iv; format: ADME, organism-based; parameters: dose 0.25 mg/kg, route intravenous; settings: Sprague-Dawley, in vivo
Liver microsome [9] = test: Drug metabolism in rat liver microsomes assessed as formation of (S)-6-(1-(8-fluoro-6-(3-methylisoxazol-5-yl)-[1,2,4]triazolo[4,3-a]pyridin-3-yl)ethyl)quinolin-3-ol in presence of NADPH by LC-MS/MS method; format: ADME; how it was run: as §2
[10] = Oral bioavailability in Sprague-Dawley rat at 2 mg/kg; format: ADME, organism-based; settings: in vivo; how it was run: as §1
Liver microsome [11] = test: Unbound clearance rat liver microsomes at 1 uM in presence of NADPH by LC-MS/MS method; format: ADME
How it was run: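 Aliquots were taken at 0, 10, 20, 30 and 40 min, quenched with an equal volume of acetonitrile, centrifuged and analysed by LC/MS/MS.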

Liver microsome [12] = test: Drug metabolism in human liver microsomes assessed as formation of (S)-2-(8-fluoro-6-(3-methylisoxazol-5-yl)-[1,2,4]triazolo[4,3-a]pyridin-3-yl)-2-(3-methoxyquinolin-6-yl)ethanol in presence of NADPH by LC-MS/MS method; format: ADME; how it was run: as §2
[13] = Volume of distribution at steady state in Sprague-Dawley rat at 0.25 mg/kg, iv; format: ADME, organism-based; parameters: dose 0.25 mg/kg, route intravenous; settings: in vivo, read-out: Vdss
How it was run: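 Male Sprague-Dawley rats were given a single IV dose of 0.25 mg/kg. The vehicle was DMSO, or for some compounds 20% (w/v) hydroxypropyl β-cyclodextrin in water adjusted to pH 3.5 with MSA. NC marks cases where the terminal disposition rate constant could not be characterized for lack of slope.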

Liver microsome [14] = test: Drug metabolism in dog liver microsomes assessed as formation of (S)-2-(8-fluoro-6-(3-methylisoxazol-5-yl)-[1,2,4]triazolo[4,3-a]pyridin-3-yl)-2-(3-methoxyquinolin-6-yl)ethanol in presence of NADPH by LC-MS/MS method; format: ADME, Canis lupus familiaris; how it was run: as §2
[15] = Half life in Sprague-Dawley rat at 0.25 mg/kg, iv; format: ADME, organism-based; parameters: dose 0.25 mg/kg, route intravenous; settings: in vivo
Liver microsome [16] = test: Drug metabolism in rat liver microsomes assessed as metabolite M3 formation in presence of NADPH by LC-MS/MS method; format: ADME; how it was run: as §2
Liver microsome [17] = test: Drug metabolism in dog liver microsomes assessed as metabolite M3 in presence of NADPH by LC-MS/MS method; format: ADME, Canis lupus familiaris; how it was run: as §2
[18] = Drug metabolism in mouse liver microsomes assessed as formation of (S)-6-(1-(8-fluoro-6-(3-methylisoxazol-5-yl)-[1,2,4]triazolo[4,3-a]pyridin-3-yl)ethyl)quinolin-3-ol in presence of NADPH by LC-MS/MS method; format: ADME; how it was run: as §2
Liver microsome [19] = test: Drug metabolism in rat liver microsomes assessed as formation of (S)-2-(8-fluoro-6-(3-methylisoxazol-5-yl)-[1,2,4]triazolo[4,3-a]pyridin-3-yl)-2-(3-methoxyquinolin-6-yl)ethanol in presence of NADPH by LC-MS/MS method; format: ADME; how it was run: as §2
Liver microsome [20] = test: Drug metabolism in dog liver microsomes assessed as formation of (S)-6-(1-(8-fluoro-6-(3-methylisoxazol-5-yl)-[1,2,4]triazolo[4,3-a]pyridin-3-yl)ethyl)quinolin-3-ol in presence of NADPH by LC-MS/MS method; format: ADME, Canis lupus familiaris; how it was run: as §2
[21] = Drug metabolism in monkey liver microsomes assessed as formation of (S)-2-(8-fluoro-6-(3-methylisoxazol-5-yl)-[1,2,4]triazolo[4,3-a]pyridin-3-yl)-2-(3-methoxyquinolin-6-yl)ethanol in presence of NADPH by LC-MS/MS method; format: ADME, Macaca mulatta; settings: rhesus monkey; how it was run: as §2
Liver microsome [22] = test: Drug metabolism in rat liver microsomes assessed as formation of (S)-(5-(8-fluoro-3-(1-(3-methoxyquinolin-6-yl)ethyl)-[1,2,4]triazolo[4,3-a]pyridin-6-yl)isoxazol-3-yl)methanol in presence of NADPH by LC-MS/MS method; format: ADME; how it was run: as §2
[23] = AUC (0 to infinity) in Sprague-Dawley rat at 0.25 mg/kg, iv; format: ADME, organism-based, Plasma; parameters: dose 0.25 mg/kg, route intravenous, time infinity; settings: Sprague-Dawley, plasma
[24] = Drug metabolism in mouse liver microsomes assessed as formation of (S)-2-(8-fluoro-6-(3-methylisoxazol-5-yl)-[1,2,4]triazolo[4,3-a]pyridin-3-yl)-2-(3-methoxyquinolin-6-yl)ethanol formation in presence of NADPH by LC-MS/MS method; format: ADME; how it was run: as §2
Liver microsome [25] = test: Drug metabolism in dog liver microsomes assessed as formation of (S)-(5-(8-fluoro-3-(1-(3-methoxyquinolin-6-yl)ethyl)-[1,2,4]triazolo[4,3-a]pyridin-6-yl)isoxazol-3-yl)methanol in presence of NADPH by LC-MS/MS method; format: ADME, Canis lupus familiaris; how it was run: as §2

T1 sequence (P08581 whole entry, the tested form may be a part): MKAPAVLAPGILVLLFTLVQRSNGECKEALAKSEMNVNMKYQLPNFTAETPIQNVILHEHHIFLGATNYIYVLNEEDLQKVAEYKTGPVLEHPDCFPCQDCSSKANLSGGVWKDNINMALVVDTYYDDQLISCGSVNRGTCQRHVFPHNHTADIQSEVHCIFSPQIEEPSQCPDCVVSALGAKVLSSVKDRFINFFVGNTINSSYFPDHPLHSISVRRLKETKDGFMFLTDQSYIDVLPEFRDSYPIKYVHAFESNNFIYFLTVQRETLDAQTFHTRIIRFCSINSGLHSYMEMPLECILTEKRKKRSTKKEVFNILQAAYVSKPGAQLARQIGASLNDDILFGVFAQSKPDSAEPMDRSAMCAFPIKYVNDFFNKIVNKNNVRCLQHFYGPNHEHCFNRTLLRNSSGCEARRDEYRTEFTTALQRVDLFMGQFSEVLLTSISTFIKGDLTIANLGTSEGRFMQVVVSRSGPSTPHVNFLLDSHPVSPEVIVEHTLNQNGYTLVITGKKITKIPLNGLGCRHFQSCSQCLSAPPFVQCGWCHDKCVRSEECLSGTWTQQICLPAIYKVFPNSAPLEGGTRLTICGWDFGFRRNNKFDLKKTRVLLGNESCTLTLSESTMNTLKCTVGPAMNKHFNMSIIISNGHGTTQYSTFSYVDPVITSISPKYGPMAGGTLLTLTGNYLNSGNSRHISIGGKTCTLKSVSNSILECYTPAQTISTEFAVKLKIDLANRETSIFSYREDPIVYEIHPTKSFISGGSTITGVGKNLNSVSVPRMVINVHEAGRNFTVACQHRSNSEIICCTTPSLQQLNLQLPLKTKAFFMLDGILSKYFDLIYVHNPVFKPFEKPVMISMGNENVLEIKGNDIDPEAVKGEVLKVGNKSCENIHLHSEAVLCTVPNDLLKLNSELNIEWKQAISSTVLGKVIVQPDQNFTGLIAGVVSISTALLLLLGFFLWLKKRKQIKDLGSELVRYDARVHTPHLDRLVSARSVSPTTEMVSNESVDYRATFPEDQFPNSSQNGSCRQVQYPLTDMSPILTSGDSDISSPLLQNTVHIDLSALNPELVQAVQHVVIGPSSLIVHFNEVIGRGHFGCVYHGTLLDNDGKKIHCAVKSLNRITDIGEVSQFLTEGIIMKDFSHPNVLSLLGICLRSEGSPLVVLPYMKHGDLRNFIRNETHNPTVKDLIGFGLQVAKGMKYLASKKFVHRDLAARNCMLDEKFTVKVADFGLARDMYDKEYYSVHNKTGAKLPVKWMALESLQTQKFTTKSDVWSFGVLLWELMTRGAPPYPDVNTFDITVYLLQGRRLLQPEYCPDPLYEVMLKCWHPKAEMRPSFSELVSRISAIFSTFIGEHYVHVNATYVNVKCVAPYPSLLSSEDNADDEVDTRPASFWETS

## COc1cnc2ccc(C(F)(F)c3nnc4c(F)cc(-c5cnn(C)c5)cn34)cc2c1
[1]
  IC50: 12 nM
Liver microsome [2]
  Stability: Stable
Cytochrome P450 3A4
  inhibition (INH): Not Active
Cytochrome P450 2D6
  inhibition (INH): Not Active
Liver microsome [3]
  Stability: Stable
[4]
  IC50: 13 nM
[5]
  AUC(0-inf): > 386 µM·h

## COc1cnc2ccc([C@H](C)c3nnc4c(F)cc(-c5cc(C)no5)cn34)cc2c1
[6]
  Drug metabolism: metabolite_detected
[7]
  Drug metabolism: metabolite_detected
[8]
  clearance: 1.5 mL/min/kg
Liver microsome [9]
  Drug metabolism: metabolite_detected
[10]
  bioavailability: 42%
Liver microsome [11]
  CL free: 233 mL/min/kg
[1]
  IC50: 2 nM
Liver microsome [12]
  Drug metabolism: metabolite_detected
[13]
  Vd: 0.18 L/kg
Liver microsome [14]
  Drug metabolism: metabolite_notdetected
[15]
  half-life: 2.5 h
Liver microsome [16]
  Drug metabolism: metabolite_detected
Liver microsome [17]
  Drug metabolism: metabolite_detected
[18]
  Drug metabolism: metabolite_detected
Liver microsome [19]
  Drug metabolism: metabolite_notdetected
Liver microsome [20]
  Drug metabolism: metabolite_detected
[21]
  Drug metabolism: metabolite_detected
Liver microsome [22]
  Drug metabolism: metabolite_detected
[23]
  AUC(0-inf): 9 µM·h
[24]
  Drug metabolism: metabolite_notdetected
[4]
  IC50: 6 nM
Liver microsome [25]
  Drug metabolism: metabolite_detected
